From ChEMBL document CHEMBL1157900, “Bivalent 5,8,9,13b-tetrahydro-6H-isoquino[1,2-a]isoquinolines and -isoquinolinium salts: novel heterocyclic templates for butyrylcholinesterase inhibitors” (Bioorg Med Chem Lett, 2010)
Activity calls are given as the source filed them. The calls are words filed in the database; no cut-off is given here.

Key:
[1] = Cytotoxicity against human U87MG cells assessed as cell viability after 24 hrs by MTT assay; format: cell-based, U-87MG ATCC
Method in brief: (§1)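 Photometric MTT cell-viability readout after compound exposure of human neuronal (SH-SY5Y) or glial (MG-U87) cells. CC50 reported as mean ± SD of at least three experiments, each run in triplicate.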

[2] = Cytotoxicity against human SH-SY5Y cells assessed as cell viability after 24 hrs by MTT assay; format: cell-based; method in brief: as §1
Acetylcholinesterase = Acetylcholinesterase (Electrophorus electricus, UniProt O42275); assay: Inhibition of Electric eel AChE after 2 mins by colorimetric Ellman assay
Acetylcholinesterase, sequence (O42275 whole entry): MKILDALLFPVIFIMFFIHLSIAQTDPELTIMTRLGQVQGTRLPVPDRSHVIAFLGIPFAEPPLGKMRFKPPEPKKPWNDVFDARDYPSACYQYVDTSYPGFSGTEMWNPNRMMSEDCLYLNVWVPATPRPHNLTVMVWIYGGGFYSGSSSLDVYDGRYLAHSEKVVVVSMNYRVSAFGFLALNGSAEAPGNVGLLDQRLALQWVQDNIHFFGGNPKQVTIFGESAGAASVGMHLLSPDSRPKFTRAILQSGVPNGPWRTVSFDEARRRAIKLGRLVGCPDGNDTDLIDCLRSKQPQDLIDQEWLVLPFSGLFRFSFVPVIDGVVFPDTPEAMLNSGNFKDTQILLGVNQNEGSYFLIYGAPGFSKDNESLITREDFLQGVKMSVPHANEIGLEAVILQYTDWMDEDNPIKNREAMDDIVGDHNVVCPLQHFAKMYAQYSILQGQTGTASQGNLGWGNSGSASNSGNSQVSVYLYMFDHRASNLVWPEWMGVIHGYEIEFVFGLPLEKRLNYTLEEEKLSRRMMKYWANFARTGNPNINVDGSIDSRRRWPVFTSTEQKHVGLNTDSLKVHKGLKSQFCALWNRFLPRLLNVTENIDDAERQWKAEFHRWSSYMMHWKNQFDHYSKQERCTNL

Cholinesterase = Cholinesterase (Equus caballus, UniProt P81908); assay: Inhibition of Equine serum BChE after 2 mins by colorimetric Ellman assay
Cholinesterase, sequence (P81908 whole entry): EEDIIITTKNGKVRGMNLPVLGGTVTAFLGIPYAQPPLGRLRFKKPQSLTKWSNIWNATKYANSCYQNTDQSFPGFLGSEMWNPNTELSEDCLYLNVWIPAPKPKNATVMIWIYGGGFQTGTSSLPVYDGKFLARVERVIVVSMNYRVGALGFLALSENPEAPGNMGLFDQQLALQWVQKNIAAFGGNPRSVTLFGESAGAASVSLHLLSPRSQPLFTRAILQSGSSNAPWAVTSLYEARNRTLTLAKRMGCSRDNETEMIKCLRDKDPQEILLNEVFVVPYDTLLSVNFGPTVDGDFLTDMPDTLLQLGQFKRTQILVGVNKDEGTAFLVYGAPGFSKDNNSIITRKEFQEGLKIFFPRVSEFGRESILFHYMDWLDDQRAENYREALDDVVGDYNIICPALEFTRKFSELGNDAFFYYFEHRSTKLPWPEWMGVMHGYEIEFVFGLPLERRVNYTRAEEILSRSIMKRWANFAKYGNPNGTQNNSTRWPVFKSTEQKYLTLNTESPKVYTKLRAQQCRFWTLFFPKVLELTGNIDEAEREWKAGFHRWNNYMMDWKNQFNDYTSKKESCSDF

[3] = Selectivity ratio of IC50 for Electric eel AChE to IC50 for equine serum BChE
[4] = target: Cholinesterase (Equus caballus) (UniProt P81908); assay: Competitive inhibition of Equine serum BChE by Lineweaver-Burke plot
Cholinesterase (Equus caballus), sequence (P81908 whole entry): as above
Method in brief: (§2)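 Equine serum BChE. Substrate-velocity curves were recorded at various substrate concentrations, each at several fixed inhibitor concentrations. Data were plotted as reciprocal velocity against reciprocal substrate concentration (Lineweaver-Burk). Km was taken as the negative reciprocal of the x-intercept and Vmax as the reciprocal of the y-intercept, then compared across inhibitor concentrations.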

[5] = target: Cholinesterase (Equus caballus) (UniProt P81908); assay: Reversible inhibition of Equine serum BChE by Lineweaver-Burke plot; method in brief: as §2

Structure (SMILES)	CC50 at 24 h [1]	CC50 at 24 h [2]	IC50 (Acetylcholinesterase; read-out: IC50)	IC50 (Cholinesterase; read-out: IC50)	Ratio IC50 [3]	inhibition [4]	inhibition [5]	IC50 (Acetylcholinesterase; read-out: pIC50 (converted))	IC50 (Cholinesterase; read-out: pIC50 (converted))
c1ccc2c(c1)CCN1CCc3cc(OCCCCCCOc4ccc5c(c4)CCN4CCc6ccccc6C54)ccc3C21 (centres undefined)	20.7 µM	7.4 µM	0.69 µM	0.014 µM	48.9	Active	Active		
C[N+]12CCc3ccccc3C1c1ccc(OCCCCCCCCOc3ccc4c(c3)CC[N+]3(C)CCc5ccccc5C43)cc1CC2 (centres undefined)			0.28 µM	0.11 µM	2.5				
C[N+]12CCc3ccccc3C1c1ccc(OCCCCCOc3ccc4c(c3)CC[N+]3(C)CCc5ccccc5C43)cc1CC2 (centres undefined)			0.28 µM	0.047 µM	5.9				
c1ccc2c(c1)CCN1CCc3cc(OCCCCOc4ccc5c(c4)CCN4CCc6ccccc6C54)ccc3C21 (centres undefined)	19.5 µM	6.35 µM	1.1 µM	0.017 µM	76.2				
c1ccc2c(c1)CCN1CCc3cc(OCCCCCOc4ccc5c(c4)CCN4CCc6ccccc6C54)ccc3C21 (centres undefined)	8.7 µM		0.65 µM	0.017 µM	38.3			0.308 µM	
C[N+]12CCc3ccccc3C1c1ccc(OCCCCOc3ccc4c(c3)CC[N+]3(C)CCc5ccccc5C43)cc1CC2 (centres undefined)			0.39 µM	0.051 µM	8.8				
c1ccc2c(c1)CCN1CCc3cc(OCCCCCCCCOc4ccc5c(c4)CCN4CCc6ccccc6C54)ccc3C21 (centres undefined)	42 µM	19.2 µM	1.2 µM	0.68 µM	3				
C[N+]12CCc3ccccc3C1c1ccc(OCCCCCCCCCCCCOc3ccc4c(c3)CC[N+]3(C)CCc5ccccc5C43)cc1CC2 (centres undefined)			0.12 µM	0.036 µM	3.4				0.0353 µM
COc1ccc2c(c1)CCN(C)CCc1ccccc1C2			> 10000 µM	> 10000 µM					
C[N+]12CCc3ccccc3C1c1ccc(OCCCOc3ccc4c(c3)CC[N+]3(C)CCc5ccccc5C43)cc1CC2 (centres undefined)			0.45 µM	0.16 µM					
c1ccc2c(c1)CCN1CCc3cc(OCCCOc4ccc5c(c4)CCN4CCc6ccccc6C54)ccc3C21 (centres undefined)	26.9 µM	8.94 µM	4.5 µM	0.15 µM	30.8				
c1ccc2c(c1)CCN1CCc3cc(OCCCCCCCCCCCCOc4ccc5c(c4)CCN4CCc6ccccc6C54)ccc3C21 (centres undefined)	46.6 µM		4.1 µM	0.92 µM	4.2				
CN1CCc2ccccc2Cc2ccc(OCCCCCCCCOc3ccc4c(c3)CCN(C)CCc3ccccc3C4)cc2CC1			2 µM	0.21 µM	9.9				
COc1ccc2c(c1)CC[N+]1(C)CCc3ccccc3C21 (centres undefined)			8.8 µM	6.4 µM	1.4				
C[N+]12CCc3ccccc3C1c1ccc(OCCCCCCOc3ccc4c(c3)CC[N+]3(C)CCc5ccccc5C43)cc1CC2 (centres undefined)			0.15 µM	0.027 µM	5.6				
CN1CCc2ccccc2Cc2ccc(OCCCOc3ccc4c(c3)CCN(C)CCc3ccccc3C4)cc2CC1			4.8 µM	0.14 µM	34				
COc1ccc2c(c1)CCN1CCc3ccccc3C21 (centres undefined)	775 µM	171 µM	> 10000 µM	> 10000 µM					
